Test results taken from ChEMBL document CHEMBL3392964, “Design, synthesis, and evaluation of novel imidazo[1,2-a][1,3,5]triazines and their derivatives as focal adhesion kinase inhibitors with antitumor activity” (J Med Chem, 2015).
Blank lines part the entries; values can stand above or below the compound they belong to. Activity calls are given as the source filed them. The calls are words filed in the database; no cut-off is given here.

Experiments:
Focal adhesion kinase 1 = Focal adhesion kinase 1 (Homo sapiens, UniProt Q05397); assay: Inhibition of FAK (unknown origin) using ULight-poly GT as substrate after 1.6 hrs by TR-FRET assay
[1] = Antiproliferative activity against human U87MG cells after 48 hrs by WST-1 assay; format: functional, cell-based, U-87MG ATCC; details: U-87 MG
Method in brief: (§1)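 Exponentially growing cells in DMEM/10% FBS seeded at 5 × 10^3 per well, left overnight, then exposed 48 h to compounds diluted from DMSO; WST-1 added for 2 h, absorbance at 450 nm (reference 620 nm); viability as ratio to DMSO controls; three independent experiments, triplicate points; IC50 by nonlinear regression (log inhibitor vs normalized response, variable slope).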

[2] = Antiproliferative activity against human HCT116 cells after 48 hrs by WST-1 assay; format: functional, cell-based; details: HCT-116, 48 h; method in brief: as §1
MDA-MB-231 [3] = assay: Antiproliferative activity against human MDA-MB-231 cells after 48 hrs by WST-1 assay; format: functional, cell-based; details: MDA-MB-231, 48 h; method in brief: as §1
[4] = Antiproliferative activity against human PC3 cells after 48 hrs by WST-1 assay; format: functional, cell-based; details: PC-3, 48 h; method in brief: as §1
[5] = (§2) Inhibition of colony formation in human U87MG cells after 2 weeks by crystal violet staining-based assay; format: functional, cell-based, U-87MG ATCC; details: U-87 MG, 336 h
Method in brief: (§3)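 Seeding: 250 cells per well for HCT-116, 300 for U87MG, MDA-MB-231 and PC-3; incubated overnight, then exposed to a range of concentrations for 2 weeks. Fixed in 4% paraformaldehyde 30 min at room temperature, stained with 0.1% crystal violet. Colonies over 50 cells counted; colony formation rate calculated; IC50 by nonlinear regression.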

[6] = (§4) Inhibition of colony formation in human HCT116 cells after 2 weeks by crystal violet staining-based assay; format: functional, cell-based; details: HCT-116, 336 h; method in brief: as §3
MDA-MB-231 [7] = assay: Inhibition of colony formation in human MDA-MB-231 cells after 2 weeks by crystal violet staining-based assay; format: functional, cell-based; details: for IC50: MDA-MB-231, 336 h; method in brief: as §3
[8] = (§5) Inhibition of colony formation in human PC3 cells after 2 weeks by crystal violet staining-based assay; format: functional, cell-based; details: PC-3, 336 h; method in brief: as §3
U-87 MG [9] = assay: Reduction of cell adherence in human U87MG cells after 30 mins by toluidine blue staining-based […]; format: functional; details: U-87MG ATCC
Method in brief: (§6)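 U87-MG cells grown in 10% serum, trypsinised, diluted to 100 000 cells/mL in 10% serum medium, then treated 30 min with compound or DMSO. 20 000 cells per well allowed to attach 1 h. Fixed in 4% paraformaldehyde 30 min, stained with 0.1% toluidine blue in 4% PFA 30 min, washed, OD read at 620 nm for attached cells.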

U-87MG ATCC [10] = assay: Antimigratory activity in human U87MG cells at 4 uM […] by transwell membrane assay; format: functional, cell-based
U-87MG ATCC [11] = assay: Antimigratory activity in human U87MG cells after 30 mins by boyden chamber assay; format: functional, cell-based
U-87MG ATCC [12] = assay: as §2; format: functional, cell-based; method in brief: as §3
HCT-116 [13] = assay: as §4; format: functional, cell-based; method in brief: as §3
PC-3 = assay: as §5; format: functional, cell-based; method in brief: as §3
U-87 MG [14] = assay: Induction of apoptosis in human U87MG cells assessed as early apoptotic cells at 0.3 uM after 24 hrs by Annexin V-PE/7-AAD staining-based FACS analysis (reference value: 0.691%); format: functional, U-87MG ATCC
U-87 MG [15] = assay: Induction of apoptosis in human U87MG cells assessed as late apoptotic cells at 0.3 uM after 24 hrs by Annexin V-PE/7-AAD staining-based FACS analysis (reference value: 1.59%); format: functional, U-87MG ATCC
U-87 MG [16] = assay: Induction of apoptosis in human U87MG cells assessed as necrotic cells at 0.3 uM after 24 hrs by Annexin V-PE/7-AAD staining-based FACS analysis (reference value: 1.06%); format: functional, U-87MG ATCC
U-87 MG [17] = assay: Induction of apoptosis in human U87MG cells assessed as viable cells at 0.3 uM after 24 hrs by Annexin V-PE/7-AAD staining-based FACS analysis (reference value: 96.7%); format: functional, U-87MG ATCC; details: read-out: Activity
HCT-116 [18] = assay: Induction of apoptosis in human HCT116 cells assessed as early apoptotic cells at 0.4 uM after 24 hrs by Annexin V-PE/7-AAD staining-based FACS analysis (reference value: 4.68%); format: functional
HCT-116 [19] = assay: Induction of apoptosis in human HCT116 cells assessed as late apoptotic cells at 0.4 uM after 24 hrs by Annexin V-PE/7-AAD staining-based FACS analysis (reference value: 1.22%); format: functional
HCT-116 [20] = assay: Induction of apoptosis in human HCT116 cells assessed as necrotic cells at 0.4 uM after 24 hrs by Annexin V-PE/7-AAD staining-based FACS analysis (reference value: 0.885%); format: functional
HCT-116 [21] = assay: Induction of apoptosis in human HCT116 cells assessed as viable cells at 0.4 uM after 24 hrs by Annexin V-PE/7-AAD staining-based FACS analysis (reference value: 93.2%); format: functional; details: HCT-116, 24 h, read-out: Activity
HCT-116 [22] = assay: Induction of apoptosis in human HCT116 cells at < 0.4 uM after 24 hrs by Annexin V-PE/7-AAD staining-based FACS analysis; format: functional, cell-based
[23] = Cell cycle arrest in human HCT116 cells assessed as accumulation at G0/G1 phase at 0.4 uM after 24 hrs by propidium iodide staining-based flow cytometry (reference value: 63.8%); format: functional; details: HCT-116
Method in brief: (§7)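 Cells plated at 10^5 per well, left overnight, then exposed 24 h to compound or vehicle; stained 15 min at 37 °C with propidium iodide/Triton buffer; DNA content by flow cytometry, phase distribution fitted by Dean–Jett–Fox; HCT-116 at 0.3–0.5 μM, U87-MG at 0.3–3 μM; significance by unpaired Student's t test; one representative experiment.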

[24] = Cell cycle arrest in human HCT116 cells assessed as accumulation at S phase at 0.4 uM after 24 hrs by propidium iodide staining-based flow cytometry (reference value: 17.7%); format: functional; details: HCT-116; method in brief: as §7
[25] = Cell cycle arrest in human HCT116 cells assessed as accumulation at G2/M phase at 0.4 uM after 24 hrs by propidium iodide staining-based flow cytometry (reference value: 14.6%); format: functional; details: HCT-116; method in brief: as §7
[26] = Cell cycle arrest in human U87MG cells at < 0.3 uM after 24 hrs by propidium iodide staining-based flow cytometry; format: functional; details: U-87MG ATCC; method in brief: as §7
[27] = Cell cycle arrest in human HCT116 cells at < 0.4 uM after 24 hrs by propidium iodide staining-based flow cytometry; format: functional; details: HCT-116; method in brief: as §7
U-87 MG [28] = assay: Reduction of cell adherence in human U87MG cells at 0.5 uM after 30 mins by toluidine blue staining-based […]; format: functional, U-87MG ATCC; set-up: scale not given: the % may be the effect or the level left; method in brief: as §6
[29] = Antimigratory activity in human U87MG cells at 0.4 uM […] by transwell membrane assay; format: functional, U-87MG ATCC
[30] = Antiinvasive activity in human U87MG cells after 24 hrs by matrigel assay; format: functional, U-87MG ATCC
Method in brief: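 U-87MG pre-exposed 24 h to compound or DMSO in 3% FBS, then 4 × 10^4 cells seeded in upper chamber of impedance-based CIM-16 plate (8 μm pore membrane) coated with Matrigel/collagen; lower chamber 10% FBS; cell index monitored at 37 °C, 5% CO2 for 12 h; slope (1/h) over set interval, DMSO slope set to 100; duplicate wells, repeated twice.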

U-87MG ATCC [31] = assay: Antiinvasive activity in human U87MG cells after 30 mins by boyden chamber assay; format: functional, cell-based
U-87MG ATCC [32] = assay: Antimigratory activity in human U87MG cells at 2 uM […] by transwell membrane assay; format: functional, cell-based

Sequence of Focal adhesion kinase 1 (Q05397 whole entry): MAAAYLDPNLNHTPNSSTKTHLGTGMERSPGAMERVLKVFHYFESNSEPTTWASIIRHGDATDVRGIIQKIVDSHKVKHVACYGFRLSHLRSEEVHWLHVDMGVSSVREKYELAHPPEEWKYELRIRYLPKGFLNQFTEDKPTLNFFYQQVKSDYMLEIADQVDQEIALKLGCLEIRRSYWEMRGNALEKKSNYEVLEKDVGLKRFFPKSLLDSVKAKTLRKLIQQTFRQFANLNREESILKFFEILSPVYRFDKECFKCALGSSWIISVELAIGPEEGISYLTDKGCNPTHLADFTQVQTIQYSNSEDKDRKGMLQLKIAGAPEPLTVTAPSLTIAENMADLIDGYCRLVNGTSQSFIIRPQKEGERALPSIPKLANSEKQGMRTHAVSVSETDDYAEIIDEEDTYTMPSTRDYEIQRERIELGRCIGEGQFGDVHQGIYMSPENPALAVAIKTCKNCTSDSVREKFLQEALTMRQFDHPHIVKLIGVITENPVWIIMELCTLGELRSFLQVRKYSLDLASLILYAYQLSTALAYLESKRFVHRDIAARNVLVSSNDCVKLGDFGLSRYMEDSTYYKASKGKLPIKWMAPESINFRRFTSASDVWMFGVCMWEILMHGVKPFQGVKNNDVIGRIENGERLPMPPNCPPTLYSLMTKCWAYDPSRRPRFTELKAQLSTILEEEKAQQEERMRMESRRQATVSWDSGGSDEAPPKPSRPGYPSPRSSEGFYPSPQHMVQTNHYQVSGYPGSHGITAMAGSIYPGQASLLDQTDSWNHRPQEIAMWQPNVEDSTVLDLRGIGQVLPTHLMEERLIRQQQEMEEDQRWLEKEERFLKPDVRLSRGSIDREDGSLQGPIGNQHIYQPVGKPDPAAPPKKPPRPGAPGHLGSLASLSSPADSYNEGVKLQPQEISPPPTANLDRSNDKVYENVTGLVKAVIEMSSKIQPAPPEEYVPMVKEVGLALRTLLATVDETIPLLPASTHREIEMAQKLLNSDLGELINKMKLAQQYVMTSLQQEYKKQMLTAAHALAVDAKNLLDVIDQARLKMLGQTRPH

SMILES: C=COC(=O)NCc1ccc(Nc2nc(Nc3ccccc3C(=O)OC)n3ccnc3n2)cc1
- IC50 (Focal adhesion kinase 1): 500 nM

SMILES: COC(=O)c1ccccc1Cc1nc(Nc2cc(OC)c(OC)c(OC)c2)nc2nccn12
- IC50 (Focal adhesion kinase 1): 370 nM

SMILES: CNC(=O)c1ccccc1Nc1nc(Nc2ccc(N3CCOCC3)cc2OC)n2ccnc2n1
- IC50 (Focal adhesion kinase 1): 510 nM

SMILES: CNC(=O)c1ccccc1Cc1nc(Nc2cc(OC)c(OC)c(OC)c2)nc2nccn12
- IC50 (Focal adhesion kinase 1): 180 nM

SMILES: COC(=O)c1ccccc1Nc1nc(Nc2ccc(CN)cc2)n2ccnc2n1
- IC50 (Focal adhesion kinase 1): 280 nM

Further compounds by falling IC50 (Focal adhesion kinase 1), results first:

- IC50 (Focal adhesion kinase 1): 920 nM
SMILES: CS(=O)(=O)Nc1ccccc1Nc1nc(Nc2ccc(C#N)cc2)nc2nccn12

- IC50 (Focal adhesion kinase 1): 840 nM
SMILES: COc1cc(Nc2nc(Cc3ccccc3NS(C)(=O)=O)nc3nccn23)cc(OC)c1OC

- IC50 (MDA-MB-231 [3]): > 10000 nM
- IC50 [5]: 1400 nM
- IC50 [6]: 20 nM
- IC50 (MDA-MB-231 [7]): > 10000 nM
- IC50 [8]: 630 nM
- IC50 (Focal adhesion kinase 1): 330 nM
SMILES: CNC(=O)c1ccccc1Nc1nc(Nc2ccc(N3CCOCC3)cc2OC)nc2nccn12
- IC50 [1]: 2310 nM
- IC50 [2]: 340 nM
- IC50 [4]: 270 nM
- inhibition (U-87MG ATCC [12]): Dose-dependent effect
- inhibition (HCT-116 [13]): Dose-dependent effect
- inhibition (MDA-MB-231 [7]): Dose-dependent effect
- inhibition (PC-3): Dose-dependent effect
- Activity (U-87 MG [9]): Dose-dependent effect
- Activity (U-87MG ATCC [32]): Active
- Activity (U-87MG ATCC [11]): Dose-dependent effect

- IC50 (Focal adhesion kinase 1): 280 nM
SMILES: COC(=O)c1ccccc1Nc1nc(Nc2cc(OC)c(OC)c(OC)c2)nc2nccn12

- IC50 (Focal adhesion kinase 1): 240 nM
SMILES: COC(=O)c1ccccc1Nc1nc(Nc2ccc(CN)cc2)nc2nccn12

- IC50 (MDA-MB-231 [3]): > 10000 nM
- IC50 [5]: 220 nM
- IC50 [6]: 760 nM
- IC50 (MDA-MB-231 [7]): 3900 nM
- IC50 [8]: 990 nM
- IC50 (Focal adhesion kinase 1): 230 nM
SMILES: CNC(=O)c1ccccc1Nc1nc(Nc2cc(OC)c(OC)c(OC)c2)nc2nccn12
- IC50 [1]: 4200 nM
- IC50 [2]: 950 nM
- IC50 [4]: 350 nM
- Activity (U-87 MG [9]): Dose-dependent effect
- Activity (U-87MG ATCC [10]): Active
- Activity (U-87MG ATCC [11]): Dose-dependent effect

- IC50 (MDA-MB-231 [3]): 1080 nM
- IC50 [5]: 220 nM
- IC50 [6]: 120 nM
- IC50 (MDA-MB-231 [7]): 520 nM
- IC50 [8]: 1400 nM
- IC50 (Focal adhesion kinase 1): 120 nM
SMILES: CNC(=O)c1ccccc1Nc1nc(Nc2ccc(CN)cc2)nc2nccn12
- IC50 [1]: 370 nM
- IC50 [2]: 310 nM
- IC50 [4]: 1270 nM
- inhibition (U-87MG ATCC [12]): Dose-dependent effect
- inhibition (HCT-116 [13]): Dose-dependent effect
- inhibition (MDA-MB-231 [7]): Dose-dependent effect
- inhibition (PC-3): Dose-dependent effect
- Activity (U-87 MG [14]): 1.37%
- Activity (U-87 MG [15]): 0.755%
- Activity (U-87 MG [16]): 1.26%
- viability at 0.3 µM (U-87 MG [17]): 96.6%
- Activity (HCT-116 [18]): 4.24%
- Activity (HCT-116 [19]): 4.06%
- Activity (HCT-116 [20]): 3.03%
- viability at 0.4 µM (HCT-116 [21]): 88.7%
- Activity (HCT-116 [22]): inactive
- Activity [23]: 24.4%
- Activity [24]: 12.8%
- Activity [25]: 61%
- Activity [26]: Active
- Activity [27]: Active
- Activity (U-87 MG [9]): Dose-dependent effect
- Activity (U-87 MG [28]): 50%
- Activity [29]: 66.4%
- Activity (U-87MG ATCC [11]): Dose-dependent effect
- Activity [30]: 50%
- Activity (U-87MG ATCC [31]): Dose-dependent effect
